Experimental data reported in ChEMBL document CHEMBL4350961, “Discovery of Pyrrolo[3,2- d]pyrimidin-4-one Derivatives as a New Class of Potent and Cell-Active Inhibitors of P300/CBP-Associated Factor Bromodomain” (J Med Chem, 2019).
Calls of active or inactive are those of the source. The calls are words filed in the database; no cut-off is given here.

Key:
[1] = AUC (0 to infinity) in Sprague-Dawley rat at 10 mg/kg, po administered via gavage by LC-MS/MS analysis; assay type: ADME, organism-based; design: dose 10 mg/kg, route oral, time infinity; details: in vivo
In short: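 Serial jugular blood samples taken at designated times and spun to plasma at 4 ℃. Plasma mixed with acetonitrile holding internal standard, then LC-MS/MS. Parameters from noncompartmental fitting.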

[2] = test system: Mitogen-activated protein kinase 14 (Homo sapiens), Q16539 [T106M]; assay: Inhibition of recombinant full-length human SAPK2a T106M mutant at 10 uM using myelin basic protein as substrate measured after 40 mins in presence of [gamma33P]ATP by scintillation counting method
[3] = test system: Tyrosine-protein kinase ABL1 (Homo sapiens), P00519 [M351T]; assay: Inhibition of recombinant human ABL M351T mutant (27 to end residues) at 10 uM using EAIYAAPFAKKK as substrate measured after 40 mins in presence of [gamma33P]ATP by scintillation counting method
[4] = test system: Calcium/calmodulin-dependent protein kinase kinase 2 (Homo sapiens), Q96RR4 [T85S]; assay: Inhibition of recombinant full-length human CAMKk2 T85S mutant at 10 uM using calmodulin as substrate measured after 40 mins in presence of [gamma33P]ATP by scintillation counting method
[5] = target: Cyclin-Y/Cyclin-dependent kinase 16 (Homo sapiens) (UniProt Q00536+Q8ND76); assay: Inhibition of recombinant full length human CDK16/cyclinY at 10 uM using PKSPKARKKL as substrate measured after 120 mins in presence of [gamma33P]ATP by scintillation counting method; assay type: protein-complex assay
[6] = target: CDK9/cyclin T1 (Homo sapiens) (UniProt O60563+P50750); assay: Inhibition of recombinant full length human CDK9/cyclinT1 at 10 uM using KTFCGTPEYLAPEVRREPRILSEEEQEMFRDFDYIADWC as substrate measured after 40 mins in presence of [gamma33P]ATP by scintillation counting method; assay type: protein-complex assay
[7] = target: Citron Rho-interacting kinase (Homo sapiens) (UniProt O14578); assay: Inhibition of recombinant human CRIK at 10 uM using KKLRRTLSVA as substrate measured after 120 mins in presence of [gamma33P]ATP by scintillation counting method
[8] = test system: Mast/stem cell growth factor receptor Kit (Homo sapiens), P10721 [D816H]; assay: Inhibition of recombinant human c-Kit D816H mutant (544 to end residues) at 10 uM using GGMEDIYFEFMGGKKK as substrate measured after 40 mins in presence of [gamma33P]ATP by scintillation counting method
[9] = target: Protein kinase C epsilon type (Homo sapiens) (UniProt Q02156); assay: Inhibition of recombinant human PKCepsilon (2 to end residues) at 10 uM using ERMRPRKRQGSVRRRV as substrate measured after 40 mins in presence of [gamma33P]ATP by scintillation counting method
[10] = target: Serine/threonine-protein kinase PAK 3 (Homo sapiens) (UniProt O75914); assay: Inhibition of recombinant full-length human PAK3 at 10 uM using RRRLSFAEPG as substrate measured after 40 mins in presence of [gamma33P]ATP by scintillation counting method
[11] = target: Serine/threonine-protein kinase MRCK beta (Homo sapiens) (UniProt Q9Y5S2); assay: Inhibition of recombinant human MRCKbeta (1 to 473 residues) at 10 uM using KKRNRTLTV as substrate measured after 40 mins in presence of [gamma33P]ATP by scintillation counting method
[12] = target: Bone morphogenetic protein receptor type-2 (Homo sapiens) (UniProt Q13873); assay: Inhibition of recombinant human BMPR2 (172 to 734 residues) at 10 uM using myelin basic protein as substrate measured after 120 mins in presence of [gamma33P]ATP by scintillation counting method
[13] = target: CDK2/Cyclin A2 (Homo sapiens) (UniProt P24941+P20248); assay: Inhibition of recombinant full-length human CDK2/cyclinA at 10 uM using histone H1 as substrate measured after 40 mins in presence of [gamma33P]ATP by scintillation counting method; assay type: protein-complex assay
[14] = target: Serine/threonine-protein kinase Nek1 (Homo sapiens) (UniProt Q96PY6); assay: Inhibition of recombinant human NEK1 (1 to 505 residues) at 10 uM using RLGRDKYKTLRQIRQ as substrate measured after 40 mins in presence of [gamma33P]ATP by scintillation counting method
[15] = target: Bromodomain and WD repeat-containing protein 1 (Homo sapiens) (UniProt Q9NSI6); assay: Binding affinity to human partial length WDR9 bromodomain 2 (A1310 to E1430 residues) expressed in bacterial expression system at 1 uM by BROMOscan assay
In short: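 Outsourced competition-binding profiling (BROMOscan) at a single concentration of 1 µM against 32 recombinant bromodomains; binding expressed as percentage of control.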

[16] = target: Tyrosine-protein kinase Fer (Homo sapiens) (UniProt P16591); assay: Inhibition of recombinant human FER (541 to end residues) at 10 uM using KKKSPGEYVNIEFG as substrate measured after 40 mins in presence of [gamma33P]ATP by scintillation counting method
Homo sapiens [17] = species on record: Homo sapiens; assay: Inhibition of recombinant full-length human ATRIP/ATR M211T mutant at 10 uM using GST-cMyc-p53 as substrate measured after 40 mins by fluorescence assay
Homo sapiens [18] = species on record: Homo sapiens; assay: Inhibition of recombinant human MARK1 T20S mutant (2 to end residues) at 10 uM using KKKVSRSGLYRSPSMPENLNRPR as substrate measured after 40 mins in presence of [gamma33P]ATP by scintillation counting method
[19] = test system: Ribosomal protein S6 kinase alpha-1 (Rattus norvegicus), Q63531 [S637N,G697A]; assay: Inhibition of recombinant full-length rat Rsk1 S637N/G697A mutant at 10 uM using KKKNRTLSVA as substrate measured after 40 mins in presence of [gamma33P]ATP by scintillation counting method
[20] = target: Tribbles homolog 2 (Homo sapiens) (UniProt Q92519); assay: Inhibition of recombinant full-length human TRB2 at 10 uM using RRRFRPASPLRGPPK as substrate measured after 120 mins in presence of [gamma33P]ATP by scintillation counting method
[21] = target: TRAF2 and NCK-interacting protein kinase (Homo sapiens) (UniProt Q9UKE5); assay: Inhibition of human TNIK (1 to 367 residues) using RLGRDKYKTLRQIRQ as substrate measured after 40 mins in presence of [gamma33P]ATP by scintillation counting method
[22] = target: Serine/threonine-protein kinase PAK 5 (Homo sapiens) (UniProt Q9P286); assay: Inhibition of recombinant human PAK5 (425 to end residues) at 10 uM using RRRLSFAEPG as substrate measured after 40 mins in presence of [gamma33P]ATP by scintillation counting method
[23] = target: Phosphatidylinositol 3-kinase C2 domain-containing subunit gamma (Homo sapiens) (UniProt O75747); assay: Inhibition of recombinant human PI3KC2gamma (468 to 1203 residues) at 10 uM using phosphatidylinositol as substrate measured after 40 mins by HTRF assay

Sequence of Bromodomain and WD repeat-containing protein 1 (Homo sapiens) (Q9NSI6 whole entry, the tested form may be a part): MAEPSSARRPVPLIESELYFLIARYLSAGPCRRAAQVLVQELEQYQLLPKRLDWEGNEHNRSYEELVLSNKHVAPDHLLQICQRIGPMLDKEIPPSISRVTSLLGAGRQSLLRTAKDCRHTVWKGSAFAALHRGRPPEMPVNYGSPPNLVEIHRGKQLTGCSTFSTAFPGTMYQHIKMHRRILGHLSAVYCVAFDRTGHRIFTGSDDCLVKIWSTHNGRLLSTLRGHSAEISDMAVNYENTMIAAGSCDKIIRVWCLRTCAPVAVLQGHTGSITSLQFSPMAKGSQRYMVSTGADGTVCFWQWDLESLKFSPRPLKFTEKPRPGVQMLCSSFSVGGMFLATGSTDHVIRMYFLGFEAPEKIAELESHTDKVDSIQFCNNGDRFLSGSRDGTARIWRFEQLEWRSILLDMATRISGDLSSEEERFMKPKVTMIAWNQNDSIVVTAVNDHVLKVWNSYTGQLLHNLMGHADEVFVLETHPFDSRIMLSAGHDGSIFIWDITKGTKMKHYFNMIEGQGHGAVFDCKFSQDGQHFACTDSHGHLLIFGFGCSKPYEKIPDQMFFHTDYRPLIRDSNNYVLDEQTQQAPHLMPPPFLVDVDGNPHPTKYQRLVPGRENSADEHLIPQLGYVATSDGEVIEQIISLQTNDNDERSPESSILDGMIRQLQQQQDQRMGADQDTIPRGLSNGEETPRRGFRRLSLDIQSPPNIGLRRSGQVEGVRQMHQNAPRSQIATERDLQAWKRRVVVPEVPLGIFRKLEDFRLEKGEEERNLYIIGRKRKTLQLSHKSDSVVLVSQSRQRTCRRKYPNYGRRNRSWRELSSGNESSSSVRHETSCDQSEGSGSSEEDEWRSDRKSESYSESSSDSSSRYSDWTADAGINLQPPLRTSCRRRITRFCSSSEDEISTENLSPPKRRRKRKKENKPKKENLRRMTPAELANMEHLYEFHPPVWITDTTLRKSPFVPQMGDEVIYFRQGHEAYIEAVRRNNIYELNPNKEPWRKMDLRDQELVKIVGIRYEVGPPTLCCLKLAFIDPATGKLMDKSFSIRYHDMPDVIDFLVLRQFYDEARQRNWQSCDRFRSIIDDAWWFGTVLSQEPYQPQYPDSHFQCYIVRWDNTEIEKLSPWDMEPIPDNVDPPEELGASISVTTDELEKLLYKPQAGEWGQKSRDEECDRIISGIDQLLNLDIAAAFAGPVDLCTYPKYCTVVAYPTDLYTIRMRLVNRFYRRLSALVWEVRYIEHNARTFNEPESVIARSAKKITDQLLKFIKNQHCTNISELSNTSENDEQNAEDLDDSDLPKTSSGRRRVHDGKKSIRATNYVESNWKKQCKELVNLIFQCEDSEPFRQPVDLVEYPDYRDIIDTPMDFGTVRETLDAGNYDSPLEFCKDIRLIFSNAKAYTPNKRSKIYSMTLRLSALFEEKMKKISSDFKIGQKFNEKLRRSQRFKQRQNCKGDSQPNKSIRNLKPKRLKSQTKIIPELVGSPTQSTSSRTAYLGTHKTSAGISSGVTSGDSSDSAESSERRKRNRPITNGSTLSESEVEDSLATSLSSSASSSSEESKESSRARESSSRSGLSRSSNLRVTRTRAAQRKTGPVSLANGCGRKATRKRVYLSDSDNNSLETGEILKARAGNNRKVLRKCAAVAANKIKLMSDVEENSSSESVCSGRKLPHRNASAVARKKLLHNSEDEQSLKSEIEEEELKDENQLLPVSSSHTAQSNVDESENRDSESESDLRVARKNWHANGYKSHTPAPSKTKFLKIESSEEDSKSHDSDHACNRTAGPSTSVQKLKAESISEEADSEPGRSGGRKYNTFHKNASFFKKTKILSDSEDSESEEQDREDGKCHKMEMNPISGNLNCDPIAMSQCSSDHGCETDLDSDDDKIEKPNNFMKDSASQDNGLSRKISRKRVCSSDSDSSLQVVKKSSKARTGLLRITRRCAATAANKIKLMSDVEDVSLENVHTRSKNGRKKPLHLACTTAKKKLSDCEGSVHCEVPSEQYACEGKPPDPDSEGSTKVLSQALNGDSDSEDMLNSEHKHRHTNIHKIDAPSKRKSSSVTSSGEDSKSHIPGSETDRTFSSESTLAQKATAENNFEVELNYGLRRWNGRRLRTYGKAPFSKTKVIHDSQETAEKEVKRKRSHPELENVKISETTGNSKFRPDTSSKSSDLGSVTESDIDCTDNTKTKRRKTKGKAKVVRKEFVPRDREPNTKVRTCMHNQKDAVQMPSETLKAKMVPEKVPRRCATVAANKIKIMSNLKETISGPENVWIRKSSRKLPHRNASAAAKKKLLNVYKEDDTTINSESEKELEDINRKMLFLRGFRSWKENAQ
Sequence of Ribosomal protein S6 kinase alpha-1 (Rattus norvegicus), Q63531 [S637N,G697A] (Q63531 whole entry S637N/G697A): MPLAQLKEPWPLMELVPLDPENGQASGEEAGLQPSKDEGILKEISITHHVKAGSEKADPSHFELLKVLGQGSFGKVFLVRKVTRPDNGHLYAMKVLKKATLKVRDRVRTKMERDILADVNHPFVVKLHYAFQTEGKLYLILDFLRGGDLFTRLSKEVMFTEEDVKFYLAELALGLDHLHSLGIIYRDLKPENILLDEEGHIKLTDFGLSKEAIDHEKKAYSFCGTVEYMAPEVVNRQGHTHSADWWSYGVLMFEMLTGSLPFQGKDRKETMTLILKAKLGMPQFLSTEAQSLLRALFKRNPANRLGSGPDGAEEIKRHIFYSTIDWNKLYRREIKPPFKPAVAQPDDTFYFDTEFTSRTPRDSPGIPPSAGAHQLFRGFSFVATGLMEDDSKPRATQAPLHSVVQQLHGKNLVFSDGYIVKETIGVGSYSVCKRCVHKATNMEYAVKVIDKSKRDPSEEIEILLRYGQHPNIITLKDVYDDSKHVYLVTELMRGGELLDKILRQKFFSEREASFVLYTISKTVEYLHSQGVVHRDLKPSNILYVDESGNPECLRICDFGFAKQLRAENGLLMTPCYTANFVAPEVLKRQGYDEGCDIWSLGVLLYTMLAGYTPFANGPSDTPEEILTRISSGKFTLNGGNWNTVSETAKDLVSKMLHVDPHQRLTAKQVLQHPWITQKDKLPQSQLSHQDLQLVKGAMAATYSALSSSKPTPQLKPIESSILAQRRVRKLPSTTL
Sequence of Serine/threonine-protein kinase PAK 3 (Homo sapiens) (O75914 whole entry, looked up, the tested form may be a part): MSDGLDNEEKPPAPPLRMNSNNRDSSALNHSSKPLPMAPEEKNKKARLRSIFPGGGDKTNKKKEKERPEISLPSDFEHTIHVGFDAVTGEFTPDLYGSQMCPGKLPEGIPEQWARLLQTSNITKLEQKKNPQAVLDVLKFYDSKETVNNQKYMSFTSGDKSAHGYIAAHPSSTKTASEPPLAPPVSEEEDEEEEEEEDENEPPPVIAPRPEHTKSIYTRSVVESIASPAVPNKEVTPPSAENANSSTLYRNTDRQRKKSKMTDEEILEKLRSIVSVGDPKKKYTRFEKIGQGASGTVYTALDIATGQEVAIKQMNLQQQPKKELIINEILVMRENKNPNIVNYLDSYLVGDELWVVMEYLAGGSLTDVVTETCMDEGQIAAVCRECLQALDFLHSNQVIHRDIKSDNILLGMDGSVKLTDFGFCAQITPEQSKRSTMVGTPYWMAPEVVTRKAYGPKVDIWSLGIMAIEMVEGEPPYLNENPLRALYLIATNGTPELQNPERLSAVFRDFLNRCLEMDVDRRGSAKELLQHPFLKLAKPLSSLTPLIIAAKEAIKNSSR
Sequence of Bone morphogenetic protein receptor type-2 (Homo sapiens) (Q13873 whole entry, the tested form may be a part): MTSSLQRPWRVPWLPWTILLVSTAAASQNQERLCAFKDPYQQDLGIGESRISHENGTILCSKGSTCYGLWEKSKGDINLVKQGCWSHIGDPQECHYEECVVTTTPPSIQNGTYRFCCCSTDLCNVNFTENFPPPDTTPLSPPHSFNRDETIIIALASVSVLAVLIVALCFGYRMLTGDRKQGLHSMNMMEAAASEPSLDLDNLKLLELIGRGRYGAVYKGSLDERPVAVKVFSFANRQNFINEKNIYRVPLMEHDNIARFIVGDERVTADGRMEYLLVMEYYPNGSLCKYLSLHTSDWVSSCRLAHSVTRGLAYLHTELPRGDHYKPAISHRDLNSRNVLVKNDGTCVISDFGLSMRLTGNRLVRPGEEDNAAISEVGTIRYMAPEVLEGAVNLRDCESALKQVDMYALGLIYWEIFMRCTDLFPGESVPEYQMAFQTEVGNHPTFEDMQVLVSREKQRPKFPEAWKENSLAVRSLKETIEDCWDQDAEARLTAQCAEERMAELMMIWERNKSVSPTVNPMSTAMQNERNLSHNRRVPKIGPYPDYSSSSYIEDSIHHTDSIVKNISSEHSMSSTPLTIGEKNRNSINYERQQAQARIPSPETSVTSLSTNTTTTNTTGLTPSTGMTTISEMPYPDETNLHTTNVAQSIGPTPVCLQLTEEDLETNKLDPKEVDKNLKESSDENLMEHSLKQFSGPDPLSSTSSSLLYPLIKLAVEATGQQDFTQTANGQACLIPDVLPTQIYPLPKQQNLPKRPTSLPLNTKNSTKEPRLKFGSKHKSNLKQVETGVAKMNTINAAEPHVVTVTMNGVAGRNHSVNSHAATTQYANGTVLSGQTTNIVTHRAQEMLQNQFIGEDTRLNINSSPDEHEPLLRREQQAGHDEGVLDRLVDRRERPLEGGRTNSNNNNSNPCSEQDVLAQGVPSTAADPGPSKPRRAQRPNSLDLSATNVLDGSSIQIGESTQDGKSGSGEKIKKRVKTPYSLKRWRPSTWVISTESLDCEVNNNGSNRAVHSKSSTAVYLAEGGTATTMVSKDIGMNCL
Sequence of Mitogen-activated protein kinase 14 (Homo sapiens), Q16539 [T106M] (Q16539 whole entry T106M): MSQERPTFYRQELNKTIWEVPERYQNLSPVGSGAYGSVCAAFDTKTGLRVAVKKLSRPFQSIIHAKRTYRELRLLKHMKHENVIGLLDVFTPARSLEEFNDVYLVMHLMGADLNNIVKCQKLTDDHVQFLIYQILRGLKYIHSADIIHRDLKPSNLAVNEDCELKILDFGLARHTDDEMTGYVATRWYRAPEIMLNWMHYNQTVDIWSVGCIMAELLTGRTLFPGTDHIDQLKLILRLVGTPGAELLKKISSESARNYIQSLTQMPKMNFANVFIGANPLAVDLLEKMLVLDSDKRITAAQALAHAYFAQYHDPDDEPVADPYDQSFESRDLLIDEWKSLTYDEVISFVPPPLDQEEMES

In the case of `CN1C[C@H](Nc2nc3cc[nH]c3c(=O)n2C)C[C@H](c2ccc3c(c2)OCCO3)C1`, the AUC(0-inf) [1] is reported as 2490 ng·h/mL, the inhibition [2] is reported as “inactive” and the inhibition [3] is reported as “inactive”. For the same compound, the inhibition [4] was “inactive”, the inhibition [5] was “inactive” and the inhibition [6] was “inactive”. The inhibition [7] was “inactive”, the inhibition [8] was “inactive” and the inhibition [9] was “inactive”. The inhibition [10] was “inactive”, the inhibition [11] was “inactive” and the inhibition [12] was “inactive”. The inhibition [13] was “inactive”, the inhibition [14] was “inactive” and the Activity [15] was “inactive”. The inhibition [16] was “inactive”, the inhibition (Homo sapiens [17]) was “inactive” and the inhibition (Homo sapiens [18]) was “inactive”. The inhibition [19] was “inactive”, the inhibition [20] was “inactive” and the inhibition [21] was “inactive”. For the same compound, the inhibition [22] was “inactive” and the inhibition [23] was “inactive”.
